From PubChem
Bfl-1 A1 inh = inhibitors of the anti-apoptotic protein A1, read as caspase activation; MEF A1-2A-BIM cells, Caspase-Glo 3/7 luminescence, 3 h; percent of clofoctol response, vehicle zero; caspase activation, % (concentration not given with the values); hit rate 0.066% among 330,000;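 active = over half of replicate activation scores above 10%, or exactly half above 10 with the replicate mean above 10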
NPR2 activator = GC-B (human) receptor activation | activation, % at 10 µM | HEK293-GC-B cells, CNP EC30, cGMP TR-FRET; 0% at EC30 CNP, 100% saturating CNP | hit rate 0.11% among 370,000;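 active = activation at 10 µM reaching about 35% in either raw or pattern-adjusted values, limit read from the data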
GC-A act = GC-A (human) enzyme activation; P16066; HEK293 GC-A cells, cGMP TR-FRET, EC30 ANP; 0% at EC30 ANP, 100% saturating ANP; activation, % at 10 µM; hit rate 0.14% among 370,000; in the data active = activation above about 40%
Target sequence (P16066 whole entry, looked up): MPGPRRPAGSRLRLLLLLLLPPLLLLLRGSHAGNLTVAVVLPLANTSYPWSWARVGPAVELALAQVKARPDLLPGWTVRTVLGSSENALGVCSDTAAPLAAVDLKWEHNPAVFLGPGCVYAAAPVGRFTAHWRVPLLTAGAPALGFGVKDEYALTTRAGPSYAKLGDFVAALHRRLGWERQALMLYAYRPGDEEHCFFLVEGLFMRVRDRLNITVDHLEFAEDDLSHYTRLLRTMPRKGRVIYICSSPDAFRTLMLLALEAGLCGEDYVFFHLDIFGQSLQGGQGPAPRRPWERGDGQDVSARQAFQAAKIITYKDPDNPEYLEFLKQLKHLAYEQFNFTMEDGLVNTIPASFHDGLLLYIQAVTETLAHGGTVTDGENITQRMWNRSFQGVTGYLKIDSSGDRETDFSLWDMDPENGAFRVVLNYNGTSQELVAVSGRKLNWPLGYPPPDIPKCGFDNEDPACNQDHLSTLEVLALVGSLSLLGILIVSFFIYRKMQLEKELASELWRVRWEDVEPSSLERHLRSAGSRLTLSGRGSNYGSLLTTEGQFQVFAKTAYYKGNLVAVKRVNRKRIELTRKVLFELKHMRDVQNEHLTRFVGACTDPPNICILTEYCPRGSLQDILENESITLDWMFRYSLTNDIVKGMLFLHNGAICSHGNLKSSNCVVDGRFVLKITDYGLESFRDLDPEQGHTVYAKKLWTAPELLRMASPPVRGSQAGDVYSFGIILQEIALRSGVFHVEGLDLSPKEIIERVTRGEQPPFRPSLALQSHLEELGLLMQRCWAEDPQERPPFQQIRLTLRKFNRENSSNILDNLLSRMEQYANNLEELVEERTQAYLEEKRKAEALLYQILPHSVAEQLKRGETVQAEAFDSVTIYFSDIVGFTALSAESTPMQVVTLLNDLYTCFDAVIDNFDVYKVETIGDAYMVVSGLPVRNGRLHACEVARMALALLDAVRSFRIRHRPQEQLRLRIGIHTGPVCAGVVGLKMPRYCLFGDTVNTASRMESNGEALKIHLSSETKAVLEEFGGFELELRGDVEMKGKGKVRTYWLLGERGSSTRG
MT1-MMP act inh = inhibitors of human MT1-MMP activation. HT1080 RFP-PRO-GFP cells, GFP/RFP ratio fluorescence, overnight; percent of plate control window, DMSO zero. GFP/RFP ratio change, % at 20 µM. hit rate 0.061% among 360,000. AID 651647;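 active = GFP/RFP ratio change of at least 30% with cell ATP level not reduced by more than half and red fluorescence within 50% of control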
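Compound: 20 µM single dose, 1% DMSO / System: HT1080 RFP-PRO-GFP cells / Controls: DMSO and RFP-L50D-GFP cell wells / Read-out basis: GFP/RFP fluorescence ratio / Schedule: overnight compound exposure at 37 °C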
TbMetRS inhib = Trypanosoma brucei MetRS inhibition. purified T. brucei MetRS, ATP depletion, Kinase-Glo luminescence. hit rate 0.4% among 360,000. AID 624268. inhibition, % at 11.9 µM;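 active = inhibition above a per-plate cutoff of the control wells' mean inhibition plus 3 SD, cut at about 5.5% in these data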
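Dosing: 11.9 µM compound single dose, 0.9% DMSO; Assay system: purified T. brucei MetRS enzyme; Measured by: Kinase-Glo luciferase luminescence reporting remaining unconsumed ATP; Schedule: 15 min plus 2 h at 25 °C.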
SKN-1 block = inhibitors of C. elegans SKN-1. AID 624304. hit rate 0.49% among 360,000. C. elegans VP596 Pgst-4::GFP/RFP ratio, acrylamide-induced, 24 h. inhibition, % at 21.8 µM;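 active = interference check ratio from 0.5 to 1.5 plus GFP to RFP signal ratio inhibition reaching or exceeding a fixed threshold, cut at about 30% in these data, passing the limit was not always enough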
Each line names hits and unclear results; the compound was inactive in the other large screens. Sampled rows, rich in hits. Any-hit rate of the full collection: about 1.1%.

CSc1ccc(Cl)c(C(=O)NCc2ccco2)c1	SKN-1 block 41
CC[C@@H]1/C(=C/c2ccccc2)N2C(=O)C[C@@H](c3ccccc3)N=C2N1Cc1ccc(OC)cc1OC	none (no result: Bfl-1 A1 inh, MT1-MMP act inh, TbMetRS inhib, SKN-1 block)
c1csc(CSc2nc3ccccc3s2)c1	SKN-1 block 78
Cc1ccc(-c2csc(-c3ccncc3)n2)cc1	SKN-1 block 41
CC(=O)Nc1ccc(S(=O)(=O)NCCSCc2ccc(Cl)cc2Cl)cc1	TbMetRS inhib 13
O=C(CN1CCN(c2nc(-c3ccccc3)cs2)CC1)Nc1ccc(Cl)cc1	none (no result: Bfl-1 A1 inh, MT1-MMP act inh, TbMetRS inhib, SKN-1 block)
C[C@@H](CCCCC1(C)OCCO1)CCC(=O)N(c1ccccc1)c1ccccc1	none (no result: Bfl-1 A1 inh, MT1-MMP act inh, TbMetRS inhib, SKN-1 block)
Oc1ccc(-c2[nH]ncc2-c2ccc(Cl)cc2)c(O)c1	GC-A act 49
CCc1ccc(Nc2oc(C)cc(=O)c2C(C)=O)cc1	SKN-1 block 69
COc1cc(CCC(=O)OCC(=O)Nc2ccc(F)cc2F)cc(OC)c1OC	SKN-1 block 40
CC1CC(C)CN(C(=O)c2ccc(-c3ccc([N+](=O)[O-])cc3)o2)C1 (stereo not drawn)	Bfl-1 A1 inh 10
Cc1ccc(-c2nnc(-c3cccs3)o2)cc1	SKN-1 block 36.5
COc1ccccc1C1CN(c2ccc(F)cc2F)N=C1c1cccs1 (stereo not drawn)	SKN-1 block 44
c1ccc(-c2nnc3n2N=C(c2ccc4ccccc4c2)CS3)cc1	none (no result: Bfl-1 A1 inh, MT1-MMP act inh, TbMetRS inhib, SKN-1 block)
O=S(=O)(c1ccccc1)N1CCN(S(=O)(=O)c2ccc(F)cc2)CC1	none
CC1CCC2(CC1)CCC2NCc1ccc(Br)cc1 (stereo not drawn)	none (no result: Bfl-1 A1 inh, MT1-MMP act inh, TbMetRS inhib, SKN-1 block)
Cc1ccc(Nc2nc(CSc3nnc(-c4cccs4)o3)cs2)cc1	SKN-1 block 35.0
N/C(=N\OC(=O)c1cccc(Cl)c1)c1cccnc1	SKN-1 block 42
O=C(c1ccc(COc2ccc(F)cc2)o1)n1cc(Br)cn1	none
Cc1cc(C)c(NC(=O)COC(=O)C2CCN(c3ccc(C(F)(F)F)cn3)CC2)c(Cl)c1	SKN-1 block 36
N#Cc1ccccc1N1CCN(S(=O)(=O)c2ccc3c(c2)CCC(=O)N3)CC1	none (no result: Bfl-1 A1 inh, MT1-MMP act inh, TbMetRS inhib, SKN-1 block)
c1ccc(-c2nc(-c3cccnc3)cs2)cc1	none
Cc1ccc(NC(=O)c2cc(N3C(=O)C=CC3=O)ccc2N2CCOCC2)cc1Cl	Bfl-1 A1 inh 15
Cc1cc(C)n(-c2ccc(C(=O)Oc3ccc4c(c3)OCO4)cc2)n1	SKN-1 block 37
COc1ccccc1C1CC(c2cccs2)=Nc2ccccc2S1 (stereo not drawn)	none
COc1ccc(C(=O)CN(Cc2ccccc2)C2=NCCS2)cc1	none
O=C1c2ccccc2C(=O)N1OS(=O)(=O)c1ccc(F)cc1	GC-A act 42
O=C(Nc1ccc2oc(-c3cccnc3)nc2c1)c1ccc(Br)o1	SKN-1 block 35
CC(OC(=O)/C(C#N)=C/c1ccc(N(C)C)cc1)C(=O)N(C)c1ccccc1 (stereo not drawn)	SKN-1 block 46
O=C(CC1CC2CCC1C2)N1CCN(S(=O)(=O)c2ccccc2C(F)(F)F)CC1 (stereo not drawn)	Bfl-1 A1 inh 8.6
CC1(C)NC(=O)N(CCCCOc2ccc(Br)cc2Cl)C1=O	none
COCCCNC(=O)C[C@H]1C[C@@]2(C(=O)OC)C(=C[C@H](C(C)C)O[C@@H]2C2CC2)N(CCc2ccc(OC)c(OC)c2)C1=O	none (no result: Bfl-1 A1 inh, MT1-MMP act inh, TbMetRS inhib, SKN-1 block)
COc1ccc(NC(=O)c2cc(-c3cc(F)ccc3OCC3CCCO3)n[nH]2)c(C)c1 (stereo not drawn)	NPR2 activator 79, GC-A act 60 (no result: Bfl-1 A1 inh)
O=C(NC(=S)N1CCN(C/C=C/c2ccccc2)CC1)c1ccco1	none
O=C(CSc1nnc2ccccn12)Nc1nsc(-c2ccccc2)n1	none
COc1ccc(NC(=O)c2cc(-c3cc(F)ccc3OCC3CCCO3)n[nH]2)cc1OC (stereo not drawn)	none (no result: Bfl-1 A1 inh)
FC(F)(F)c1ccccc1Cc1c(-c2ccc(Cl)cc2)nc2ccc(Br)cn12	none (no result: Bfl-1 A1 inh)
N#Cc1nc(N2CCOCC2)nc(N2CCOCC2)n1	SKN-1 block 36
CN(C)S(=O)(=O)c1cccc(C(=O)N/N=C\c2cccc(C#N)c2)c1	none (no result: Bfl-1 A1 inh, MT1-MMP act inh, TbMetRS inhib, SKN-1 block)
Fc1ccc(-c2nc3ccc(Br)cn3c2Cc2ccccc2C(F)(F)F)cc1	SKN-1 block 51 (no result: Bfl-1 A1 inh)
O=C(CCC(=O)OCc1ccc(C(=O)Oc2ccc(Cl)cc2)cc1)Nc1ccccc1	none
Cc1cc(C)c(C)c(S(=O)(=O)ON2C(=O)c3ccccc3C2=O)c1C	NPR2 activator 47, GC-A act 42
O=C(Nc1ccccc1)n1ccc2ccc(-c3ccc4cc[nH]c4c3)cc21	none (no result: Bfl-1 A1 inh, MT1-MMP act inh, TbMetRS inhib, SKN-1 block)
O=C(O)c1cc2ccccc2c(N=Nc2cccnc2)c1O	SKN-1 block 39 (no result: NPR2 activator, GC-A act)
CC(C)CCNc1nc(-c2ccco2)c2c(c1C#N)CCCC2	NPR2 activator 36
O=C(COC(=O)c1ccc(Br)o1)Nc1ccc(S(=O)(=O)N2CCCC2)cc1	SKN-1 block 40
COCCn1c(-c2ccc(-c3ccccc3Cl)o2)nc2c1c(=O)[nH]c(=O)n2CC(C)C	NPR2 activator 36
O=C(Nc1ccc(-c2nc3cccnc3s2)cc1)c1ccco1	SKN-1 block 46
COP(=O)(O)C(COCCC(CC(C)C)NC(=O)OCc1ccccc1[N+](=O)[O-])NC(=O)OCc1ccccc1 (stereo not drawn)	none (no result: Bfl-1 A1 inh, MT1-MMP act inh, TbMetRS inhib, SKN-1 block)
CCOC(=O)c1cc(-c2csc(COc3ccccc3Cl)n2)on1	GC-A act 63
CC(C)c1ccc(C2NC(=S)NC3=C2C(=O)CCC3)cc1 (stereo not drawn)	GC-A act 50
COC(=O)c1ccc(/C=C2/SC(=S)N(CCCC(=O)Nc3ccccn3)C2=O)cc1	none
O=C(Nc1cccc(-c2nc3cccnc3s2)c1)c1ccco1	none
O=C(OCCN1CCN(C2CN(Cc3cn(Cc4ccccc4Cl)nn3)S(=O)(=O)C2)CC1)c1cc2ccccc2o1 (stereo not drawn)	none (no result: Bfl-1 A1 inh, MT1-MMP act inh, TbMetRS inhib, SKN-1 block)
O=C(CC1CC2CCC1C2)N1CCN(S(=O)(=O)c2ccccc2[N+](=O)[O-])CC1 (stereo not drawn)	none
NC(=O)c1ccc(=O)n(Cc2ccc(F)c(F)c2)c1	none
CCOC(=O)CC[C@H]1CC[C@]2(CCCN(C(=O)c3ccno3)C2)O1	none (no result: Bfl-1 A1 inh, MT1-MMP act inh, TbMetRS inhib, SKN-1 block)
CC1(C)Cc2c(sc3c2c(=N)n(Cc2ccco2)c(=O)n3Cc2ccc(Cl)cc2)CO1	NPR2 activator 35.3
Cc1ccc(SCc2cc(-c3ccc(Cl)cc3)on2)cc1	none
c1ccc(-c2nc(CSc3nnc(-c4cccs4)o3)cs2)cc1	SKN-1 block 29.1
C(=N/n1c2ccccc2c2ccccc21)/c1ccco1	SKN-1 block 51
CCCCn1c(=O)[nH]c(=O)c2c1nc(-c1ccc(-c3ccccc3Br)o1)n2CCOC	none
C[C@H]1[C@H](NC(=O)c2ccc(Cl)c(Cl)c2)CC[C@@]23CCCN2C(=O)CCC[C@@H]13	none (no result: Bfl-1 A1 inh, MT1-MMP act inh, TbMetRS inhib, SKN-1 block)
O=C(c1ccc(-c2ccc([N+](=O)[O-])cc2)o1)N1CCCCC1	none
